Here are results for 1 compound from ChEMBL document CHEMBL3414472, “Synthesis, SAR, and series evolution of novel oxadiazole-containing 5-lipoxygenase activating protein inhibitors: discovery of 2-[4-(3-{(r)-1-[4-(2-amino-pyrimidin-5-yl)-phenyl]-1-cyclopropyl-ethyl}-[1,2,4]oxadiazol-5-yl)-pyrazol-1-yl]-N,N-dimethyl-acetamide (BI 665915)” (J Med Chem, 2015).

Converted amounts (≈) assume the structure as drawn.

Data set [1] deals with T1, Leukotriene B4 receptor 2 (Homo sapiens) (UniProt Q9NPC1).
T1 sequence (whole entry): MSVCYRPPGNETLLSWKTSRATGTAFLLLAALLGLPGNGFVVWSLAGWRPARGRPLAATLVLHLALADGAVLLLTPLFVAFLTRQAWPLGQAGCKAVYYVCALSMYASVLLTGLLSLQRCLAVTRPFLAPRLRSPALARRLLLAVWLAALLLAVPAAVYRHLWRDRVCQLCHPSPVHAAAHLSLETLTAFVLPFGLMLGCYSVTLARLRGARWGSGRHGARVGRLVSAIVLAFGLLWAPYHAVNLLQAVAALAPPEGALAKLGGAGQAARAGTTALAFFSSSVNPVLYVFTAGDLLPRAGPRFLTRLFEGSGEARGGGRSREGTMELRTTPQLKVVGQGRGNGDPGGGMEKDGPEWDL
The data set is described as follows: Inhibition of BLT2 (unknown origin) at 10 uM relative to control.

The nature of data set [2]: Clearance in human hepatocytes at 1 uM measured over 6 hrs by LC/MS analysis relative to hepatic blood flow. The format is ADME, cell-based, Liver, Hepatocyte. The settings on record: read-out: CLH. In short, it runs like this:
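Cryopreserved human hepatocytes (1 million cells/mL) incubated with compound (1 µM) at 37 °C; compound remaining measured by LC/MS over duplicate 6-timepoint curves (0 to 6 h). The slope is taken from ln % remaining versus time. Clearance is expressed as percent of hepatic blood flow.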

A short description of data set [3]: Efflux ratio of permeability across human Caco2 cells. The format is ADME, cell-based. The settings on record: Caco-2. The method in brief: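 Caco-2 cells were seeded at 1-2 x 10^5 cells/cm2 on 0.4 µm PET filter inserts and cultured 10 to 25 days. Compound in HTP-4 transport buffer was added to the apical or basolateral donor side for A-B or B-A transport. Donor and receiver samples were taken up to 2 h and measured by LC/MS/MS. Each value is from duplicate 6-timepoint curves (0 to 2 h).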

The test system of another data set is Rattus norvegicus. Briefly: Clearance in rat at 1 mg/kg, iv and 10 mg/kg, po relative to hepatic blood flow. The format is ADME, organism-based, Liver. The settings on record: in vivo. The method in brief:
(§1)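 iv 1 mg/kg in 70 % PEG; po 10 mg/kg as suspension in 0.5 % methyl cellulose/0.015 % Tween. Blood sampled at 11 timepoints (0, 5, 15, 30 min, 1, 2, 4, 6, 8, 12, 24 h) per dose; mean of n = 3. Clearance expressed as percent of hepatic blood flow.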

The next data set deals with Cynomolgus monkey. Briefly: Clearance in cynomolgus monkey at 1 mg/kg, iv and 10 mg/kg, po relative to hepatic blood flow. The format is ADME, organism-based, Macaca fascicularis, Liver. The settings on record: in vivo. In short, it runs like this: as §1
Data set [4] in a line: Volume of distribution at steady state in cynomolgus monkey at 1 mg/kg, iv and 10 mg/kg, po. The format is ADME, organism-based, Macaca fascicularis. The settings on record: in vivo, read-out: Vdss. The method in brief:
as §1

Data set [5] is described as follows: Plasma concentration in C57BL/6 mouse at 30 mg/kg, po after 2 hrs. The format is ADME, organism-based. Also on record: dose 30 mg/kg, route oral.
Data set [6] concerns Mus musculus. The data set is described as follows: In vivo inhibition of FLAP in po dosed C57BL/6 mouse assessed as reduction of LTB4 production in calcimycin-stimulated whole blood after 2 hrs by ELISA. The format is functional, organism-based. On the technique in general: In an ELISA, binding on a coated surface is turned into a signal by an enzyme label.
Data set [7] deals with Mus musculus. The data set is described as follows: In vivo inhibition of FLAP in C57BL/6 mouse assessed as LTB4 production in calcimycin-stimulated whole blood at 3 mg/kg, po after 2 hrs by ELISA (reference value: 100 +/- 13.3%). The format is functional. More on the design: scale not given: the % may be the effect or the level left.
For data set [8], the target named is T2, Arachidonate 5-lipoxygenase-activating protein (Homo sapiens, UniProt P20292).
T2 sequence (P20292 whole entry): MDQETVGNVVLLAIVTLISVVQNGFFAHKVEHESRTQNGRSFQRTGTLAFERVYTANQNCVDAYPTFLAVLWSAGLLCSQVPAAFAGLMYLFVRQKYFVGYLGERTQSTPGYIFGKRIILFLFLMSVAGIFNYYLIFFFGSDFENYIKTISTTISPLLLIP
Briefly: Inhibition of FLAP in calcimycin-stimulated human whole blood assessed as inhibition of LTB4 synthesis preincubated for 15 mins followed by calcimycin stimulation measured after 30 mins. The method in brief: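 Heparinized human volunteer blood preincubated with compound 15 min at 37 °C, 5 % CO2; calcimycin 100 µM final, 30 min at 37 °C; spun 2000 rpm 5 min at 4 °C. Supernatant LTB4 measured by HTRF competition (LTB4-XL665 plus anti-LTB4 cryptate, 2 h room temperature). Geometric mean (n ≥ 3) of duplicate 10-point curves.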

A short description of data set [9]: Aqueous equilibrium solubility of the compound in crystalline form in citric acid/disodium phosphate buffer at pH 6.8 after 24 hrs of rotation by HPLC analysis. The format is physicochemical. The method in brief:
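Saturated solution of crystalline material in citric acid/disodium phosphate buffer pH 6.8 rotated 24 h; after centrifugation and filtration, dissolved concentration measured by HPLC.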

The target in the next data set is hERG (KCNH2) (Homo sapiens, UniProt Q12809). Briefly: Inhibition of human ERG expressed in HEK293 cells assessed as change in tail current at 11 uM by manual patch clamp assay relative to control. The format is cell-based. The settings on record: HEK293 cells that express hERG. In short, it runs like this: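 Whole-cell manual patch clamp on HEK293 cells stably expressing human ERG, at room temperature (20-22 °C) in a perfusion chamber. Change in hERG tail current amplitude during the hyperpolarizing step measured with escalating compound concentrations.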
hERG (KCNH2), sequence (Q12809 whole entry, the tested form may be a part): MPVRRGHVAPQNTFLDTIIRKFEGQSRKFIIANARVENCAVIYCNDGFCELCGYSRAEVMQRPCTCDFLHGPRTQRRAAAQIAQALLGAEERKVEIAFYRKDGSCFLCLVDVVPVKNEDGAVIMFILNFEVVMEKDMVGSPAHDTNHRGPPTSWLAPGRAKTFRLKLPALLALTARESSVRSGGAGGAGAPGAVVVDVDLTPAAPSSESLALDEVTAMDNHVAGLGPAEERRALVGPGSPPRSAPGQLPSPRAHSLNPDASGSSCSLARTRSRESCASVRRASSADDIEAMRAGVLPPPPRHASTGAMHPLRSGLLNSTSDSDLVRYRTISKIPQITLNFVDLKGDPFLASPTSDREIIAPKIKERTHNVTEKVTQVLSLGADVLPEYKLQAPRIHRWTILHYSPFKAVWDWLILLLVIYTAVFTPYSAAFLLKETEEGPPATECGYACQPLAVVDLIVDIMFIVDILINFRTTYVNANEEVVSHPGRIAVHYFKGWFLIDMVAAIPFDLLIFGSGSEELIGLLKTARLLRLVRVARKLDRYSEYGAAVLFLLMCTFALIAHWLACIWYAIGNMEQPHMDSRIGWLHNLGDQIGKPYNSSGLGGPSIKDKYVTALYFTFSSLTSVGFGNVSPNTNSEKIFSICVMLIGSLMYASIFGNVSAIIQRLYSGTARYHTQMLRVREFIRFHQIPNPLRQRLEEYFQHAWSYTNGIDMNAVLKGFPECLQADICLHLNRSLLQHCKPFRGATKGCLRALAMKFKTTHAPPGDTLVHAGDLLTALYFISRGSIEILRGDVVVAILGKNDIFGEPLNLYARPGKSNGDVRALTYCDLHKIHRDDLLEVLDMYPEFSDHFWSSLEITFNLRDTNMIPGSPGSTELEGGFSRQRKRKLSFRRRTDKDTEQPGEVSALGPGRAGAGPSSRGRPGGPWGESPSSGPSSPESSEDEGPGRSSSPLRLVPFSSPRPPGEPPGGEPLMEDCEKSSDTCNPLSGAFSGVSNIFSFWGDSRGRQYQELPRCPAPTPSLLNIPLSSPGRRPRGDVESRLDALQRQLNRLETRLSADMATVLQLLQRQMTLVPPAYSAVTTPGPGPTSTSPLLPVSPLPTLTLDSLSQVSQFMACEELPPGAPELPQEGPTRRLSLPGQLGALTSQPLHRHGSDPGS
(Patch clamp records ionic current or voltage across a cell membrane.)

Data set [10] deals with T3, Polyunsaturated fatty acid 5-lipoxygenase (Homo sapiens) (UniProt P09917).
T3 sequence (whole entry): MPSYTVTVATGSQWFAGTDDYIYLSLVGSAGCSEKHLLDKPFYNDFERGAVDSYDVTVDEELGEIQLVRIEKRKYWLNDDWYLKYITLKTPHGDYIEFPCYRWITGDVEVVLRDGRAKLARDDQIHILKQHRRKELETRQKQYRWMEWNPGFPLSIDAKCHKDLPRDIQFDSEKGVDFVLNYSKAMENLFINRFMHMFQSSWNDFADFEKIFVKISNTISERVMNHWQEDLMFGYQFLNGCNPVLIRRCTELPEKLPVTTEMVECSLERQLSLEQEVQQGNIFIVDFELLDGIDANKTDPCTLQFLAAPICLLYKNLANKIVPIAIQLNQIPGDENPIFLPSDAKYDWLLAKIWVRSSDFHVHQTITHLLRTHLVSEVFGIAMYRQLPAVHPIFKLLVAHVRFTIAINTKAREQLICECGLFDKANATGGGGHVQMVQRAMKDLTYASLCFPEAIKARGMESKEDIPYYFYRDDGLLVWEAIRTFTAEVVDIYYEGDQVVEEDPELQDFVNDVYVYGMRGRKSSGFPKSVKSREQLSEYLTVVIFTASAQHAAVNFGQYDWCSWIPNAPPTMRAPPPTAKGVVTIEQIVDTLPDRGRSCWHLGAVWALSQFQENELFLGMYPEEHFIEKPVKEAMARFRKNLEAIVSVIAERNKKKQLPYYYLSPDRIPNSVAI
Briefly: Inhibition of 5-LO (unknown origin) at 10 uM relative to control.

Broadly, the inhibition is the drop in the measured response relative to a control, in per cent. One may read the efflux ratio as the permeability from basolateral to apical divided by that in the opposite direction, in the common usage. A word on the IC50: it is the concentration at which inhibition is half-maximal. A word on the thermodynamic solubility: it is the concentration in solution at equilibrium with solid. In the case of `CN(C)C(=O)Cn1cc(-c2nc([C@@](C)(c3ccc(-c4cnc(N)nc4)cc3)C3CC3)no2)cn1` [BI 665915], the inhibition in data set [1] was under 50%; with Mus musculus [6], “Dose-dependent effect”; in [10] it was under 50%. Also, in data set [2], the hepatic extraction ratio at 6 h, 1 µM was determined as 0.41. Also, the efflux ratio in data set [3] is 1.9. Further, the CL in the data set on Rattus norvegicus amounted to 7%; in the data set on Cynomolgus monkey it was 3.6%. Besides, in data set [4], the Vd was determined as 0.5 L/kg. Further, the concentration at 2 h in data set [5] amounted to 20.7 µM. The Activity in the data set on Mus musculus [7] was 91%. Besides, the IC50 in data set [8] came out at 0.045 µM. Besides, the thermodynamic solubility at 24 h in [9] amounted to 48 µg/mL (≈ 105 µM). Moreover, the inhibition at 11 µM at hERG (KCNH2) was found to be 11%.
